From ChEMBL document CHEMBL1123049, “Functionalized congeners of adenosine: preparation of analogues with high affinity for A1-adenosine receptors” (J Med Chem, 1985) come the findings set out here.

This assay has as its target T1, Adenosine receptor A1 (Rattus norvegicus, UniProt P25099).
T1 sequence (P25099 whole entry): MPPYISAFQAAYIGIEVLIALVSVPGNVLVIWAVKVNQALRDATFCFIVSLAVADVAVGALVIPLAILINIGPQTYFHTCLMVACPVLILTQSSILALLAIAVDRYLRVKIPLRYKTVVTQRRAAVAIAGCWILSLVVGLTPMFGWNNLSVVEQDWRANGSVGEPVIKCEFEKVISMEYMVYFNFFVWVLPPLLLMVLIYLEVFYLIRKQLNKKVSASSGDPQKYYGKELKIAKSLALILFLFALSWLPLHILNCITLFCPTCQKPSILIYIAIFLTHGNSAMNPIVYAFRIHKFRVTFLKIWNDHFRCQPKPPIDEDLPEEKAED
The assay can be described thus: Inhibition of binding of 1 nM N6-[3H]cyclohexyladenosine to adenosine A1 receptor on rat cerebral cortical membranes. Format: cell membranes, Membrane. The gist of the method:
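Displacement of 1 nM N6-[3H]cyclohexyladenosine by a range of analogue concentrations, run in triplicate in at least two separate experiments. IC50 estimated graphically for each experiment. Values are mean ± SEM of two to four experiments.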
The term Ki denotes the dissociation constant of the complex between target and ligand, obtained from inhibition or displacement. With `Cc1ccc(Nc2ncnc3c2ncn3C2O[C@H](CO)[C@@H](O)[C@H]2O)cc1` (some centres not stated), affinity was put at a Ki of 2.5 nM.
Next, `CNC(=O)CNC(=O)C(Cc1ccc(NC(=O)Cc2ccc(Nc3ncnc4c3ncn4C3O[C@H](CO)[C@@H](O)[C@H]3O)cc2)cc1)NC(=O)OC(C)(C)C` (some centres not stated): 13 nM.
As for `O=C(O)Cc1ccc(Nc2ncnc3c2ncn3C2O[C@H](CO)[C@@H](O)[C@H]2O)cc1` (some centres not stated), the affinity corresponds to a Ki of 210 nM.
`OC[C@H]1O[C@@H](n2cnc3c(Nc4ccccc4)ncnc32)[C@H](O)[C@@H]1O` [N6-PHENYLADENOSINE] registered a Ki of 3.2 nM.
Next, `O=C(Cc1ccc(Nc2ncnc3c2ncn3C2O[C@H](CO)[C@@H](O)[C@H]2O)cc1)Nc1ccc(C(F)(F)F)cc1` (some centres not stated): 3.3 nM; `Cc1ccc(NC(=O)Cc2ccc(Nc3ncnc4c3ncn4C3O[C@H](CO)[C@@H](O)[C@H]3O)cc2)cc1` (some centres not stated): 1.7 nM; `COc1ccc(Nc2ncnc3c2ncn3[C@@H]2O[C@H](CO)[C@@H](O)[C@H]2O)cc1`: 2.3 nM.
Turning to `NNC(=O)Cc1ccc(NC(=O)Cc2ccc(Nc3ncnc4c3ncn4C3O[C@H](CO)[C@@H](O)[C@H]3O)cc2)cc1` (some centres not stated), the Ki came to 4.5 nM.
Turning to `O=C(CCCCC1SCC2NC(=O)NC21)NCCNC(=O)Cc1ccc(NC(=O)Cc2ccc(Nc3ncnc4c3ncn4C3O[C@H](CO)[C@@H](O)[C@H]3O)cc2)cc1` (some centres not stated), the Ki is 11.4 nM.
The compound `CCOC(=O)CNC(=O)Cc1ccc(Nc2ncnc3c2ncn3C2O[C@H](CO)[C@@H](O)[C@H]2O)cc1` (some centres not stated) showed a Ki of 15 nM.
As for `O=C(CCc1ccc(O)cc1)NCCNC(=O)Cc1ccc(NC(=O)Cc2ccc(Nc3ncnc4c3ncn4C3O[C@H](CO)[C@@H](O)[C@H]3O)cc2)cc1` (some centres not stated), the figure is 4.5 nM; as for `CNC(=O)Cc1ccc(NC(=O)Cc2ccc(Nc3ncnc4c3ncn4C3O[C@H](CO)[C@@H](O)[C@H]3O)cc2)cc1` (some centres not stated), 6.7 nM; as for `CC(=O)NCCNC(=O)Cc1ccc(NC(=O)Cc2ccc(Nc3ncnc4c3ncn4C3O[C@H](CO)[C@@H](O)[C@H]3O)cc2)cc1` (some centres not stated), 9.3 nM.
For `COC(=O)C(Cc1ccc(NC(=O)Cc2ccc(Nc3ncnc4c3ncn4C3O[C@H](CO)[C@@H](O)[C@H]3O)cc2)cc1)NC(=O)C(F)(F)F` (some centres not stated), the Ki came to 18 nM.
Turning to `Cc1cccc(NC(=O)Cc2ccc(Nc3ncnc4c3ncn4C3O[C@H](CO)[C@@H](O)[C@H]3O)cc2)c1` (some centres not stated), the Ki was determined as 2 nM.
`Cc1ccccc1NC(=O)Cc1ccc(Nc2ncnc3c2ncn3C2O[C@H](CO)[C@@H](O)[C@H]2O)cc1` (some centres not stated) had a Ki of 6.8 nM.
With `COC(=O)Cc1ccc(NC(=O)Cc2ccc(Nc3ncnc4c3ncn4C3O[C@H](CO)[C@@H](O)[C@H]3O)cc2)cc1` (some centres not stated), the Ki amounted to 2.5 nM.
